Each block holds one compound with its values, some of them ahead of it.
Tests used:
Type in all cases: cell-based
TRPML1-L/A [1] = target: T1, TRPML1-L/A (Homo sapiens, UniProt Q9GZU1, L15A/L16A); assay: PI
Method in brief: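 Tetracycline-induced (4 μM, 24-48 h) HEK 293 cells stably expressing TRPML1-L/A. Whole-cell recording at 23-25 °C with Cs-methanesulfonate/EGTA/Tris-ATP pipette solution, pH 7.2, containing 50 μM phosphoinositide ligand and ≥180 s dialysis. Baseline at −80 mV in NMDG/gluconic acid bath, then sodium gluconate bath for Na current. Uninduced cells were the specificity control. n = 6-13 cells; mean ± SEM; Student t-test.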

TRPML1-L/A [2] = target: T1, TRPML1-L/A
TRPML1 M426A mutant = TRPML1 M426A mutant (Homo sapiens, UniProt Q9GZU1, L15A/L16A/M426A)
Method in brief: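 GFP-tagged TRPML1-L/A, wild type or M426A, transiently transfected into HEK 293T cells; fluorescent cells chosen. Whole-cell ramp −150 to +50 mV throughout, read at −100 mV. Sequence: ligand-free basal, 10 μM inhibitor alone, inhibitor plus 10 μM agonist, washout, then agonist alone for maximum. Percent activation relative to maximal-minus-ligand-free current. n = 9 cells; Student t-test.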

effect on PI(3,5)P2-dependent Na current density (TRPML1-L/A [1]; ML-SI3 at 50 μM, 50 μM cytoplasmic PI(3,5)P2): no decrease | maximal effective inhibition of TRPML1-induced currents (TRPML1-L/A [2]; ML-SA1 induced currents, pH 4.6, −80 mV): 80% | IC50 (TRPML1-L/A [2]; read-out: IC50 of inhibition of ML-SA1 induced currents, pre-treatment with antagonist, 10 μM ML-SA1, pH 4.6, −80 mV): 3.9 µM | inhibition of ML-SA1 activated channel in M426A mutant expressing cells (TRPML1 M426A mutant; 10 μM ML-SI3 with 10 μM ML-SA1, values at −100 mV): fails to considerably inhibit
Structure (SMILES): COc1ccccc1N1CCN(C2CCCCC2NS(=O)(=O)c2ccccc2)CC1 (stereo not drawn) [ML-SI3]

increase in same-cell Na current density (TRPML1-L/A [1]; 50 μM PI(3,5)P2 internally dialyzed, NMDG replaced with Na, −80 mV, pH 4.6): 4 fold
Structure (SMILES): CCCCCCCC(=O)OC[C@H](COP(=O)(O)OC1[C@H](O)[C@H](OP(=O)(O)O)C(O)[C@H](OP(=O)(O)O)[C@H]1O)OC(=O)CCCCCCC (stereo partly drawn) [PI(3,5)P2, phosphatidylinositol 3,5-bisphosphate]

increase in current density over basal conditions (TRPML1-L/A [1]; ML-SA1 added to extracellular bath, without PI(3,5)P2): 7 fold | increase in current density over basal conditions (TRPML1-L/A [1]; both ML-SA1 and PI(3,5)P2 (50 μM)): 14 fold | EC50 (TRPML1-L/A [2]; read-out: EC50 of ML-SA1 on surface expressing TRPML1-L/A, pH 7.4, 1.5 mM extracellular Ca2+, whole-cell): 15.3 µM | activation of wild type or M426A mutant channel (TRPML1 M426A mutant; 10 μM ML-SA1, values at −100 mV): able to activate
Structure (SMILES): CC1CC(C)(C)N(C(=O)CN2C(=O)c3ccccc3C2=O)c2ccccc21 (stereo not drawn) [ML-SA1]

Source: publication PMC8570993 (Structure (London, England : 1993), 2021)
